In assay [1] the test system is Staphylococcus aureus. Kind of assay: Antibacterial activity against oxacillin, chloramphenicol, erythromycin-susceptible and tetracycline-resistant Staphylococcus aureus COL-S with SCCmec excised. In kind it is functional. Summed up: (§1)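 Oxacillin MIC by population analysis: overnight-culture aliquots plated on tryptic soy agar with increasing oxacillin concentrations. CFU counted after 72 h at 30°C.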

Assay [2] deals with Staphylococcus aureus. Kind of assay: Antibacterial activity against tetracycline-resistant Staphylococcus aureus COL-S carrying SAmecA plasmid. The class given is functional. Summed up: as §1
Assay [3] relates to Staphylococcus aureus. As to the kind of experiment: Antibacterial activity against tetracycline-resistant Staphylococcus aureus COL-S carrying SSpbpD plasmid. The class given is functional. In a few lines:
as §1

Assay [4] has as its system Staphylococcus aureus. Kind of assay: Antibacterial activity against chloramphenicol-resistant Staphylococcus aureus COL carrying mecI-mecR1 plasmid. In kind it is functional. In a few lines: as §1
In assay [5] the test system is Staphylococcus aureus. Kind of assay: Antibacterial activity against chloramphenicol, tetracycline-resistant Staphylococcus aureus COL-S carrying SAmecA/mecI-mecR1 plasmid. In kind it is functional. In a few lines: as §1
In assay [6] the test system is Staphylococcus aureus. As to the kind of experiment: Antibacterial activity against chloramphenicol, tetracycline-resistant Staphylococcus aureus COL-S carrying SSpbpD/mecI-mecR1 plasmid. In kind it is functional. In a few lines: as §1
Assay [7] has as its system Staphylococcus aureus. As to the kind of experiment: Antibacterial activity against chloramphenicol-susceptible and oxacillin, erythromycin, tetracycline-resistant Staphylococcus aureus COL.

This is an account of results in ChEMBL document CHEMBL1629602, “Reconstruction of the phenotypes of methicillin-resistant Staphylococcus aureus by replacement of the staphylococcal cassette chromosome mec with a plasmid-borne copy of Staphylococcus sciuri pbpD gene” (2009).

The structures appear in SMILES notation. Values after ≈ are worked out from the molar mass of the structure shown.

Turning to `CO/N=C(\C(=O)N[C@@H]1C(=O)N2C(C(=O)O)=C(COC(C)=O)CS[C@H]12)c1csc(N)n1` [CEFOTAXIME], the minimal inhibitory concentration (MIC) (usually the smallest concentration in the dilution series that meets the test's criterion for growth inhibition) in assay [1] was determined as 0.8 µg/mL (≈ 1.76 µM); in assay [2], 800 µg/mL (≈ 1760 µM); in assay [3], 200 µg/mL (≈ 439 µM); in assay [4] it was 6 µg/mL (≈ 13.2 µM); in assay [5], 6 µg/mL (≈ 13.2 µM); in assay [6] it was 6 µg/mL (≈ 13.2 µM). Also, in assay [7], the MIC is 800 µg/mL (≈ 1760 µM).
On to `CO[C@@]1(NC(=O)Cc2cccs2)C(=O)N2C(C(=O)O)=C(COC(N)=O)CS[C@@H]21` [CEFOXITIN], for which the MIC was 3 µg/mL (≈ 7.02 µM) in assay [1]; 400 µg/mL (≈ 936 µM) in assay [2]; 200 µg/mL (≈ 468 µM) in assay [3]; 3 µg/mL (≈ 7.02 µM) in assay [4]; 6 µg/mL (≈ 14 µM) in assay [5]; 1.5 µg/mL (≈ 3.51 µM) in assay [6]. Besides, in assay [7], the MIC amounted to 800 µg/mL (≈ 1870 µM).
Consider `CO/N=C(\C(=O)N[C@@H]1C(=O)N2C(C(=O)O)=CCS[C@H]12)c1csc(N)n1` [CEFTIZOXIME], for which the MIC in assay [1] was determined as 0.8 µg/mL (≈ 2.09 µM); in assay [2] it was 800 µg/mL (≈ 2090 µM); in assay [3], 400 µg/mL (≈ 1040 µM); in assay [4] it was 3 µg/mL (≈ 7.82 µM); in assay [5], 3 µg/mL (≈ 7.82 µM); in assay [6], 12 µg/mL (≈ 31.3 µM). The lowest concentration to inhibit growth in assay [7] (MIC) was 800 µg/mL (≈ 2090 µM).
`CC1=C(C(=O)O)N2C(=O)[C@@H](NC(=O)[C@H](N)C3=CCC=CC3)[C@H]2SC1` [CEPHRADINE]: the MIC in assay [1] was 6 µg/mL (≈ 17.2 µM); in assay [2], 400 µg/mL (≈ 1140 µM); in assay [3], 100 µg/mL (≈ 286 µM); in assay [4], 6 µg/mL (≈ 17.2 µM); in assay [5], 12 µg/mL (≈ 34.3 µM); in assay [6] it was 3 µg/mL (≈ 8.59 µM). The same compound gave an MIC in assay [7] of 400 µg/mL (≈ 1140 µM).
For the compound `N[C@@H]1CONC1=O` [CYCLOSERINE], the figures for the minimum inhibitory concentration (MIC) in assay [2], in assay [3] and in assay [7] were 8 µg/mL (≈ 78.4 µM), 0.75 µg/mL (≈ 7.35 µM) and 1 µg/mL (≈ 9.79 µM), respectively.
Regarding `Cc1onc(-c2ccccc2)c1C(=O)N[C@@H]1C(=O)N2[C@@H]1SC(C)(C)[C@@H]2C(=O)O` [OXACILLIN], the MIC in assay [1] was found to be 0.8 µg/mL (≈ 1.99 µM); in assay [2], 400 µg/mL (≈ 996 µM); in assay [3], 400 µg/mL (≈ 996 µM); in assay [4], 0.4 µg/mL (≈ 0.996 µM); in assay [5] it was 0.8 µg/mL (≈ 1.99 µM); in assay [6], 0.4 µg/mL (≈ 0.996 µM). In addition, in assay [7], the MIC came to 800 µg/mL (≈ 1990 µM).
